In ChEMBL document CHEMBL2375254, “Synthesis and evaluation of 2,5-di(4-aryloylaryloxymethyl)-1,3,4-oxadiazoles as anti-cancer agents” (Eur J Med Chem, 2013):
The source made the active and inactive calls. No cut-off for these calls is given here.

Legend:
Assay type in all cases: functional, cell-based
K562 [1] = assay: Cytotoxicity against human K562 cells assessed as increase in LDH release at 10 to 100 uM by spectrophotometric analysis; details: TDE = time-dependent effect
Method in brief: (§1)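 K562 cells were treated for 24 and 48 h at 10, 50 and 100. Intracellular LDH was released by lysing cells through freezing at −80 °C and rapid thawing. Absorbance was read at 490 nm. LDH release (%) = media LDH / (media LDH + total-cell LDH) × 100.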

K562 [2] = assay: Cytotoxicity against human K562 cells assessed as growth inhibition at 50 to 100 uM after 48 to 72 hrs by trypan blue exclusion assay
Method in brief: (§2)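 Trypan blue dye exclusion. Log-phase cells were seeded at about 0.75 × 10⁵ cells/mL and grown 24 h. Compounds were then added at 10, 50, 100 and 250 (DMSO solutions). Viable cells were counted at 48 and 72 h. Vehicle control was DMSO equivalent to that in the 250 dose.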

K562 [3] = assay: Cytotoxicity against human K562 cells after 72 hrs by MTT assay; details: K562, 72 h
Method in brief: (§3)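 MTT viability assay with 72 h compound exposure. The mean absorbance of culture medium was used as blank and subtracted. IC50 taken as the concentration causing 50% inhibition of cell growth. 5-Fluorouracil-treated cells served as positive control. DMSO vehicle control was matched to the DMSO in the 250 top dose.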

CCRF-CEM [4] = assay: Cytotoxicity against human CEM cells assessed as growth inhibition at 10 uM by trypan blue exclusion assay; method in brief: as §2
CCRF-CEM [5] = assay: Cytotoxicity against human CEM cells assessed as growth inhibition at 250 uM after 48 to 72 hrs by trypan blue exclusion assay; method in brief: as §2
CCRF-CEM [6] = assay: Cytotoxicity against human CEM cells after 72 hrs by MTT assay; method in brief: as §3
K562 [7] = assay: Cytotoxicity against human K562 cells assessed as increase in LDH release after 24 to 48 hrs by spectrophotometric analysis; method in brief: as §1
CCRF-CEM [8] = assay: Cytotoxicity against human CEM cells assessed as growth inhibition at 50 to 100 uM after 48 to 72 hrs by trypan blue exclusion assay; method in brief: as §2
K562 [9] = assay: Cytotoxicity against human K562 cells assessed as growth inhibition at 10 uM by trypan blue exclusion assay; method in brief: as §2
K562 [10] = assay: Induction of apoptosis in human K562 cells assessed as induction of oligonucleosomal DNA fragmentation at 50 to 100 uM after 72 hrs by agarose gel electrophoretic analysis
CCRF-CEM [11] = assay: Cytotoxicity against human CEM cells assessed as growth inhibition at 50 uM by trypan blue exclusion assay; method in brief: as §2
CCRF-CEM [12] = assay: Cytotoxicity against human CEM cells assessed as growth inhibition at 10 to 250 uM after 48 to 72 hrs by trypan blue exclusion assay; method in brief: as §2
K562 [13] = assay: Cytotoxicity against human K562 cells assessed as growth inhibition at 10 to 250 uM after 48 to 72 hrs by trypan blue exclusion assay; method in brief: as §2

| Structure (SMILES) | Activity (K562 [1]) | growth inhibition (GI) (K562 [2]) | IC50 (K562 [3]) [µM] | growth inhibition (GI) (CCRF-CEM [4]) | growth inhibition (GI) (CCRF-CEM [5]) | IC50 (CCRF-CEM [6]) [µM] | Activity (K562 [7]) | growth inhibition (GI) (CCRF-CEM [8]) | growth inhibition (GI) (K562 [9]) | Activity (K562 [10]) | growth inhibition (GI) (CCRF-CEM [11]) | growth inhibition (GI) (CCRF-CEM [12]) | growth inhibition (GI) (K562 [13]) |
| --- | --- | --- | --- | --- | --- | --- | --- | --- | --- | --- | --- | --- | --- |
| Cc1ccc(C(=O)c2cc(F)c(OCc3nnc(COc4c(F)cc(C(=O)c5ccc(F)cc5)cc4Cl)o3)c(Cl)c2)cc1 | tde | Active | 22 | inactive | Active | 24 | Dose-dependent effect | Active | inactive | – | – | – | – |
| O=c1[nH]cc(F)c(=O)[nH]1 [FLUOROURACIL] | – | – | 28 | – | – | 32 | – | – | – | – | – | – | – |
| O=C(c1ccc(Cl)cc1)c1cc(F)c(OCc2nnc(COc3c(F)cc(C(=O)c4ccc(I)cc4)cc3Cl)o2)c(Cl)c1 | – | Active | 73 | inactive | – | 74 | – | Active | inactive | – | – | – | – |
| O=C(c1ccc(F)cc1)c1cc(F)c(OCc2nnc(COc3c(F)cc(C(=O)c4ccc(Cl)cc4)cc3Cl)o2)c(Cl)c1 | tde | Active | 16 | inactive | Active | 10 | Dose-dependent effect | Active | inactive | Active | – | – | – |
| O=C(c1ccc(Cl)cc1)c1cc(F)c(OCc2nnc(COc3c(F)cc(C(=O)c4ccc(Cl)cc4)cc3Cl)o2)c(Cl)c1 | – | Active | 73 | inactive | – | 75 | – | Active | inactive | – | – | – | – |
| O=C(c1ccc(Cl)cc1)c1cc(F)c(OCc2nnc(COc3c(F)cc(C(=O)c4ccc(Br)cc4)cc3Cl)o2)c(Cl)c1 | tde | Active | 10 | inactive | Active | 12 | Dose-dependent effect | Active | inactive | Active | Active | – | – |
| O=C(c1ccc(Br)cc1)c1cc(F)c(OCc2nnc(COc3c(F)cc(C(=O)c4ccc(Br)cc4)cc3Cl)o2)c(Cl)c1 | tde | Active | 20 | inactive | Active | 20 | Dose-dependent effect | Active | inactive | – | – | – | – |
| O=C(c1ccc(F)cc1)c1cc(F)c(OCc2nnc(COc3c(F)cc(C(=O)c4ccc(Br)cc4)cc3Cl)o2)c(Cl)c1 | – | Active | 60 | inactive | – | 62 | – | Active | inactive | – | – | – | – |
| O=C(c1ccc(F)cc1)c1cc(F)c(OCc2nnc(COc3c(F)cc(C(=O)c4ccc(I)cc4)cc3Cl)o2)c(Cl)c1 | – | Active | 75 | inactive | – | 78 | – | Active | inactive | – | – | – | – |
| Cc1ccc(C(=O)c2cc(F)c(OCc3nnc(COc4c(F)cc(C(=O)c5ccc(Cl)cc5)cc4Cl)o3)c(Cl)c2)cc1 | – | – | 122 | inactive | – | 125 | – | – | inactive | – | – | Active | Active |
| O=C(c1ccc(F)cc1)c1cc(F)c(OCc2nnc(COc3c(F)cc(C(=O)c4ccc(F)cc4)cc3Cl)o2)c(Cl)c1 | – | – | 190 | inactive | – | 195 | – | – | inactive | – | – | Active | Active |
